Results of several laboratories.
Each line is one published result; the experiments were not run side by side.
F10: Coagulation factor X (F10, Homo sapiens, UniProt P00742)
CNR2: Cannabinoid receptor 2 (CNR2, Homo sapiens, UniProt P34972)
Ribonuclease H1: Ribonuclease H1 (Homo sapiens, UniProt O60930)

| SMILES | target | test | conditions | quantity | result |
| --- | --- | --- | --- | --- | --- |
| CCOC(=O)c1ccc(OC(=O)CCCCCN=C(N)N)cc1 | F10 | enzyme activity, inhibitor |  | IC50 | 790 nM |
| CCCCC/C=C\[C@H](C)/C=C\C/C=C\Cc1ccccc1CCCC(=O)N[C@H](C)CO | CNR2 | β-arrestin recruitment, agonist |  | EC50 | 213 nM |
| O=C1c2ccccc2C(c2ccccc2F)C(=O)N1O (stereo not shown) | Ribonuclease H1 | enzyme activity, inhibitor |  | IC50 | 4640 nM |
| CC[C@H](C)[C@@H](C(=O)N1CCC[C@H]1c1nccs1)N(C)C(=O)[C@H](CC(C)C)N(C)C(=O)[C@H](Cc1ccc(OC)cc1)N(C)C(=O)/C=C(\C)OC | CNR2 | β-arrestin recruitment, antagonist |  | IC50 | 17700 nM |
| CC(C)(NC(=O)c1nn(CCCCC#N)c2ccccc12)c1cccc(C(N)=O)c1 | CNR2 | ligand displacement, radioligand | cell membranes | Ki | 780 nM |
| COc1ccc(-c2cccc(Nc3cc(=O)n(O)c(=O)n3C)c2)cc1 | Ribonuclease H1 | enzyme activity, inhibitor |  | IC50 | > 10000 nM |
| CCOC(=O)N[C@@H](CCCNC(=N)N)C(=O)N[C@@H](CCC(N)=O)C(=O)N[C@@H](Cc1ccccc1)C(=O)N[C@@H](CCCNC(=N)N)C(=O)c1nc2ccccc2s1 | F10 | cell-free assay |  | Ki | 15 nM |
| CCCCC/C=C\C/C=C\C/C=C\Cc1ccccc1CCCC(=O)N[C@H](C)CO | CNR2 | cAMP, agonist |  | EC50 | 12.5 nM |
| CC(C)(NC(=O)c1nn(CCCCCF)c2ccccc12)c1cccc(C(N)=O)c1 | CNR2 | ligand displacement, radioligand | cell membranes | Ki | 130 nM |
| COc1ccc(CCCCC(=O)C(F)(F)C(F)(F)F)cc1 | 85/88 kDa calcium-independent phospholipase A2 (PLA2G6, Homo sapiens, UniProt O60733) | enzyme activity, inhibitor |  | IC50 | 170 nM |
| CCCCC/C=C\[C@H](C)/C=C\C/C=C\Cc1ccccc1CCCC(=O)OC(CO)CO | CNR2 | cAMP, agonist |  | EC50 | 1130 nM |
| CC(C)(NC(=O)c1nn(CCCCC(F)(F)F)c2ccccc12)c1cccc(C(N)=O)c1 | CNR2 | ligand displacement, radioligand | cell membranes | Ki | 300 nM |
| N#CC(C#N)=Cc1ccc([N+](=O)[O-])c(O)c1 | Casein kinase I isoform alpha (CSNK1A1, Homo sapiens, UniProt P48729) | binding, SPR |  | Kd | > 50000 nM |
| O=c1c(-c2ccccc2)c(O)c2cc(-c3cccc(-c4ccccc4)c3)cnc2n1O | Ribonuclease H1 | enzyme activity, inhibitor |  | IC50 | > 10000 nM |
| N=C(N)NCCC[C@H](NC(=O)[C@H](Cc1ccccc1)NC(=O)[C@H](CCC(N)=O)NC(=O)OCc1ccccc1)C(=O)c1nccs1 | F10 | cell-free assay |  | Ki | 16 nM |
| CCCCCc1ccccc1C/C=C\C/C=C\C/C=C\CCCC(=O)N[C@H](C)CO | CNR2 | cAMP, agonist |  | EC50 | 678 nM |
